Publication PMC5599375 (Journal of medicinal chemistry, 2017)
≈ marks a conversion by molar mass, not a printed value. Entries after “also recorded” stand apart in the source; their conditions may differ. Where two headings read alike, the source gives them in different places.

Legend:
[1] = biological target: T1, NDM-1 (Klebsiella pneumoniae, UniProt C7C422); test: NDM-1 IC50, fluorescent fluorocillin assay; type: biochemical
[2] = biological target: T2, MMP-2 (Homo sapiens, UniProt P08253); test: MMP-2 inhibition, OmniMMP fluorogenic substrate; type: biochemical; settings: at 10 μM
T2 sequence (P08253 110-660): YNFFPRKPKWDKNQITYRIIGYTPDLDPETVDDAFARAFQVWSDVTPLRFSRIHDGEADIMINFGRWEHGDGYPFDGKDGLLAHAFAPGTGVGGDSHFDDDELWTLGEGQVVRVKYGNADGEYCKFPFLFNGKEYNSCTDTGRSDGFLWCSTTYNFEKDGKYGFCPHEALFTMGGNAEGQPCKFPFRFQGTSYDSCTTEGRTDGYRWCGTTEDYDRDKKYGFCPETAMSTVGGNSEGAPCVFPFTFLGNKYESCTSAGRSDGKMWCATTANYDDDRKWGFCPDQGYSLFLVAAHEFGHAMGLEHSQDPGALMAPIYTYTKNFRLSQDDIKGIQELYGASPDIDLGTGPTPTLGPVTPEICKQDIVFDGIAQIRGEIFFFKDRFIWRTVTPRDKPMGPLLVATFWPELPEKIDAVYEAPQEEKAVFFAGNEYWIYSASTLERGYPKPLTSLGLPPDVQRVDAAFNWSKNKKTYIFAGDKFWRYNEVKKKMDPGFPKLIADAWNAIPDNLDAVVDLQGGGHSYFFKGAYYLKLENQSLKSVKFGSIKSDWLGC
Procedure, shortened: (§1)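 Human recombinant MMP-2 (1.16 U/well) or MMP-12 (0.007 U/well) was preincubated with test compound (1 mM–5 μM range) for 30 min at 37 °C in 50 mM HEPES, 10 mM CaCl2, 0.05% Brij-35, pH 7.5. The reaction was started with 4 μM OmniMMP substrate (Mca-Pro-Leu-Gly-Leu-Dpa-Ala-Arg-NH2), and the fluorescence increase was monitored over 20 min (ex 320/em 400 nm). No-inhibitor wells were set to 100% and 200 μM NSA to 0%; run in triplicate.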

[3] = biological target: MMP-12 (Homo sapiens, UniProt P39900); test: MMP-12 inhibition, OmniMMP fluorogenic substrate; type: biochemical; settings: at 10 μM
Sequence of MMP-12 (P39900 106-470): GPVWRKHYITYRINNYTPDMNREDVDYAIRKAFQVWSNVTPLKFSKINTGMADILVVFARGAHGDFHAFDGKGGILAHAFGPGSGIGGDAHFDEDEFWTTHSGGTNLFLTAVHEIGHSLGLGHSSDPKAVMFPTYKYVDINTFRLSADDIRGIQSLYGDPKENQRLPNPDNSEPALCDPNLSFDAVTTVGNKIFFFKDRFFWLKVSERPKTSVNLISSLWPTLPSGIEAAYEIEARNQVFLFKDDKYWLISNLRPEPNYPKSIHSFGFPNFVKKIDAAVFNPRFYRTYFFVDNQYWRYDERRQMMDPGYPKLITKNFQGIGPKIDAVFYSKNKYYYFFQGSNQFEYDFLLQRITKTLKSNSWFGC
Procedure, shortened: as §1

[4] = biological target: HDAC-1 (Homo sapiens, UniProt Q13547); test: HDAC-1 inhibition, fluorescence assay; type: biochemical; settings: at 10 μM
Sequence of HDAC-1 (Q13547 whole entry): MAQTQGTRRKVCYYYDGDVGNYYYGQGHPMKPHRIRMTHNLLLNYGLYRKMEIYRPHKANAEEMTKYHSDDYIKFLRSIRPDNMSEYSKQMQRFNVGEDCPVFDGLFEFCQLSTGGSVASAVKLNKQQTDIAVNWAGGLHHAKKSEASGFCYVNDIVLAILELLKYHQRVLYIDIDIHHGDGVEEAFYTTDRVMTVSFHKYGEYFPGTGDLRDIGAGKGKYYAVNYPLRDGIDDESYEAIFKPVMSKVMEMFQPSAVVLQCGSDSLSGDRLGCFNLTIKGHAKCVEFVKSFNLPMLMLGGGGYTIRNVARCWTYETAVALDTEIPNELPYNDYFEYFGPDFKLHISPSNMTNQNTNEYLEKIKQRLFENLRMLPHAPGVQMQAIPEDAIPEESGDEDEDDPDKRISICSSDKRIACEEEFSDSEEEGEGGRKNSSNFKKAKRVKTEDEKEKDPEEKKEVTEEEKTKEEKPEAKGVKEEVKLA
Procedure, shortened: (§2)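 After 5 min preincubation, 20 μM HDAC substrate 3 was added for 30 min at 37 °C, then developer for 15 min at room temperature. Fluorescence ex 360/em 460 nm was read. No-inhibitor wells were set to 100% and 200 μM SAHA to 0%; run in triplicate.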

[5] = biological target: T3, HDAC-6 (Homo sapiens, UniProt Q9UBN7); test: HDAC-6 inhibition, fluorescence assay; type: biochemical; settings: at 10 μM
T3 sequence (Q9UBN7 1-1215): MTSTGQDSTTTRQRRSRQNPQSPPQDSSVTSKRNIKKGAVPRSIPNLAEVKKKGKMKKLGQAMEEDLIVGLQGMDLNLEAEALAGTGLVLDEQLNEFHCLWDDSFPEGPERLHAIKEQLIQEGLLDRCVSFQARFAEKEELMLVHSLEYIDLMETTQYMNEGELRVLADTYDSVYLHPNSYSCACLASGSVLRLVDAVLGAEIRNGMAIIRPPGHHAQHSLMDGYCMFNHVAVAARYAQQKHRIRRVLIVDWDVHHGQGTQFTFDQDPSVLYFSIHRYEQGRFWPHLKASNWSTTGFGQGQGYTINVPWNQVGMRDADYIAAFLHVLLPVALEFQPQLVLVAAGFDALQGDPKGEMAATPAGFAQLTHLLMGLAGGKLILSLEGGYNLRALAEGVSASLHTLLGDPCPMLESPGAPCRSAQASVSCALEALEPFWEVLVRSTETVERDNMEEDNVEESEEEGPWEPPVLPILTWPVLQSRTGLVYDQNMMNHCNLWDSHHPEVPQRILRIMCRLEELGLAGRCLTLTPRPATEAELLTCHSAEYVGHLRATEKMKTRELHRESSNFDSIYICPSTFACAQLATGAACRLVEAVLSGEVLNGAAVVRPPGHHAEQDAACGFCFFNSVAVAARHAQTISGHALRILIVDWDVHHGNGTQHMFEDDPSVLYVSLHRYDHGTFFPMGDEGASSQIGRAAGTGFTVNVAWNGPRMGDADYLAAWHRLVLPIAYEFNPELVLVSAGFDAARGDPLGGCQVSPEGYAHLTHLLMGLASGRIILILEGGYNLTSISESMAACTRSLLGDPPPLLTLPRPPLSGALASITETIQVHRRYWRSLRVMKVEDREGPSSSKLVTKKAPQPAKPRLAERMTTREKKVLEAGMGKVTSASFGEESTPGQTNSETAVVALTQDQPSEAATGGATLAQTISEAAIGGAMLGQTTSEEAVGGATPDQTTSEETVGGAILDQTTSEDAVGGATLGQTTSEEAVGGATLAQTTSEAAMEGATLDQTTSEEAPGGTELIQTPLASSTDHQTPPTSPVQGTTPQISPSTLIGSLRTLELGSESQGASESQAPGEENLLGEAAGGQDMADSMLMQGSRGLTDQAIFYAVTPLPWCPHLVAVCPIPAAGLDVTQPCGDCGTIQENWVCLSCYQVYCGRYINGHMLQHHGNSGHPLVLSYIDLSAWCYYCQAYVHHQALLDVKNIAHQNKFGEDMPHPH
Procedure, shortened: as §2

[6] = biological target: Human carbonic anhydrase II (Homo sapiens, UniProt P00918); test: hCAII inhibition, p-nitrophenyl acetate assay; type: biochemical
Procedure, shortened: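 Esterase activity was started with 500 μM p-nitrophenyl acetate and followed at 405 nm for 15 min. No-inhibitor wells were set to 100% and 50 μM benzene sulfonamide to 0%; run in triplicate.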

[7] = tested on: Zn(II)-dependent metalloenzymes (HDACs, MMPs, CAs); test: Panel of Zn; type: biochemical; settings: 50 – 100 μM; data not shown
[8] = biological target: T1, NDM-1; test: NDM-1 IC50 variation with exogenous Zn; type: biochemical; settings: Figure S3
[9] = biological target: T1, NDM-1; settings: for Zn(II) content of NDM-1 after incubation and dialysis: NDM-1 8 μM, 50 mM HEPES pH 7.5
[10] = biological target: T1, NDM-1; type: binding; settings: 2 μM NDM-1, up to 32 μM compound
[11] = tested on: E. coli and K. pneumoniae clinical isolates expressing blaNDM-1; test: organism not typed; type: cell-based
[12] = tested on: HEK293 cells; test: Cytotoxicity assay; type: cell-based, human; settings: concentrations relevant to the MIC studies; 4 and 24 h
[13] = Control titration of L-tryptophan fluorescence; settings: 2 μM L-tryptophan
[14] = tested on: clinical E. coli isolates expressing blaNDM-1; test: microbe, parasite or virus in culture; type: cell-based; settings: Escherichia coli
[15] = tested on: clinical K. pneumoniae isolates expressing blaNDM-1; test: microbe, parasite or virus in culture; type: cell-based; settings: Klebsiella pneumoniae

T1 sequence (C7C422 29-270 limits assumed): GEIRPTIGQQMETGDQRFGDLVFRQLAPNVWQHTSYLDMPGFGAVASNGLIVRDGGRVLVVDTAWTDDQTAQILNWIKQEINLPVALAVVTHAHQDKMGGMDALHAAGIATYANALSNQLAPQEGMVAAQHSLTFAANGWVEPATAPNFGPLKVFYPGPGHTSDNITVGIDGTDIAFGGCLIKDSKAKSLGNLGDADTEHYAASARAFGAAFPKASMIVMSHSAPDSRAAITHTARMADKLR

Structure (SMILES): Nc1cccc(-c2cc(C(=O)O)nc(C(=O)O)c2)c1 [Compound 36, 4-(3-Aminophenyl)pyridine-2,6-dicarboxylic acid]
- ligand efficiency [1]: 0.5 kcal/mol/non-H atom
- fold improvement in inhibition compared to DPA ([1]; fluorescent assay): 4 fold
- Percent inhibition of MMP-2 [2]: some inhibition
- Percent inhibition of MMP-12 [3]: some inhibition
- Percent inhibition of HDAC-1 [4]: did not show inhibition; also recorded: No inhibition
- Percent inhibition of HDAC-6 [5]: did not show inhibition; also recorded: No inhibition
- selectivity for NDM-1 over human CAII [6]: at least 500 fold
- Percent inhibition of hCAII ([6]; at 10 μM): did not show inhibition; also recorded: No inhibition
- inhibition of Zn(II) metalloenzymes at higher concentrations [7]: < 50%
- effect of exogenous Zn(II) in the assay buffer on NDM-1 inhibition [8]: little impact on the IC50 value
- Zn(II) content of NDM-1 after incubation and dialysis [9]: no significant removal of Zn(II)
- Zn(II) removed from NDM-1 ([9]; ~24 μM compound): 10–20%
- quenching of intrinsic tryptophan fluorescence of NDM-1 [10]: 50–60%
- effect on bacterial growth of compound alone ([11]; 36 alone (100 mg/L), all E. coli and K. pneumoniae strains): no effect on growth
- toxicity to HEK293 cells (growth, morphology, viability) [12]: not adversely effected; also recorded: did not exhibit cytotoxicity; also recorded: no toxicity was observed

Structure (SMILES): O=C(O)c1cccc(C(=O)O)n1 [DPA, 2,6-dipicolinic acid]
- effect of exogenous Zn(II) in the assay buffer on NDM-1 inhibition [8]: diminishes the inhibition activity
- Zn(II) content of NDM-1 after incubation and dialysis [9]: significant loss in Zn(II) content

Structure (SMILES): O=C(O)CN(CCN(CC(=O)O)CC(=O)O)CC(=O)O [EDTA, ethylenediaminetetraacetic acid]
- reduction of fluorescence emission of L-tryptophan [13]: no change

Structure (SMILES): C[C@@H](O)[C@H]1C(=O)N2C(C(=O)O)=C(SCCN=CN)C[C@H]12 [Imipenem, imipenem]
- MIC ([14]; read-out: MIC, imipenem, E. coli isolate Ah8.71): 16 µg/mL (≈ 53.4 µM)
- MIC ([14]; read-out: MIC, imipenem, E. coli isolate Ah8.73): 16 µg/mL (≈ 53.4 µM)
- MIC ([14]; read-out: MIC, imipenem, E. coli isolate Ah8.75): 16 µg/mL (≈ 53.4 µM)
- MIC ([14]; read-out: MIC, imipenem, E. coli isolate Ch8.68): 16 µg/mL (≈ 53.4 µM)
- MIC ([14]; read-out: MIC, imipenem, E. coli isolate Ch8.69): 4 µg/mL (≈ 13.4 µM)
- MIC ([14]; read-out: MIC, imipenem, E. coli isolate Ch8.70): 16 µg/mL (≈ 53.4 µM)
- MIC ([14]; read-out: MIC, imipenem, E. coli isolate Ch8.72): 16 µg/mL (≈ 53.4 µM)
- MIC ([15]; read-out: MIC, imipenem, K. pneumoniae isolate Cm1.62): 16 µg/mL (≈ 53.4 µM)
- MIC ([15]; read-out: MIC, imipenem, K. pneumoniae isolate Cm1.63): 8 µg/mL (≈ 26.7 µM)
- MIC ([15]; read-out: MIC, imipenem, K. pneumoniae isolate Pd1.48): 8 µg/mL (≈ 26.7 µM)
- MIC ([15]; read-out: MIC, imipenem, K. pneumoniae isolate Pd1.49): 4 µg/mL (≈ 13.4 µM)
- MIC ([15]; read-out: MIC, imipenem, K. pneumoniae isolate Pd1.50): 8 µg/mL (≈ 26.7 µM)
- MIC ([15]; read-out: MIC, imipenem, K. pneumoniae isolate Pd1.53): 8 µg/mL (≈ 26.7 µM)
- MIC ([15]; read-out: MIC, imipenem, K. pneumoniae isolate Pd1.54): 8 µg/mL (≈ 26.7 µM)
- MIC ([15]; read-out: MIC, imipenem, K. pneumoniae isolate Pd1.55): 8 µg/mL (≈ 26.7 µM)
- MIC ([11]; read-out: MICs of imipenem alone): 4 to 16 µg/mL (≈ 13.4 to 53.4 µM)

Structure (SMILES): C[C@H](CS)C(=O)N1CCC[C@H]1C(=O)O [L-Captopril]
- Zn(II) content of NDM-1 after incubation and dialysis [9]: did not change
- reduction of fluorescence emission of L-tryptophan [13]: no change
